Reference: ChEMBL document CHEMBL1811793, “Induced production of N-formyl alkaloids from Aspergillus fumigatus by co-culture with Streptomyces peucetius” (J Nat Prod, 2011)
Calls of active or inactive are those of the source. The calls are words filed in the database; no cut-off is given here.

What was measured:
[1] = system: MOLT-4; assay: Cytotoxicity against human MOLT4 cells; assay type: functional, cell-based
Method in brief: (§1)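 Run within the NCI-60 human tumour cell line screen panel.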

[2] = system: SF-295; assay: Cytotoxicity against human SF295 cells; assay type: functional, cell-based; method in brief: as §1
[3] = system: Malme-3M; assay: Cytotoxicity against human MALME-3M cells; assay type: functional, cell-based; method in brief: as §1
[4] = system: SK-MEL-28; assay: Cytotoxicity against human SK-MEL-28 cells; assay type: functional, cell-based; method in brief: as §1
[5] = system: A498; assay: Cytotoxicity against human A498 cells; assay type: functional, cell-based; method in brief: as §1
[6] = system: U-251; assay: Cytotoxicity against human U251 cells; assay type: functional, cell-based; method in brief: as §1
[7] = system: SK-MEL-5; assay: Cytotoxicity against human SK-MEL-5 cells; assay type: functional, cell-based; method in brief: as §1
[8] = system: ACHN; assay: Cytotoxicity against human ACHN cells; assay type: functional, cell-based; method in brief: as §1
[9] = system: NCI-H460; assay: Cytotoxicity against human NCI-H460 cells; assay type: functional, cell-based; method in brief: as §1
[10] = system: UACC-62; assay: Cytotoxicity against human UACC62 cells; assay type: functional, cell-based; method in brief: as §1
[11] = system: SK-OV-3; assay: Cytotoxicity against human SKOV3 cells; assay type: functional, cell-based; method in brief: as §1
[12] = system: HOP-92; assay: Cytotoxicity against human HOP92 cells; assay type: functional, cell-based; method in brief: as §1
[13] = system: Staphylococcus aureus; assay: Antimicrobial activity against Staphylococcus aureus at 50 ug/disk by Kirby-Bauer disk diffusion assay; assay type: functional, organism-based
[14] = system: Candida albicans; assay: Antimicrobial activity against Candida albicans at 50 ug/disk by Kirby-Bauer disk diffusion assay; assay type: functional, organism-based
[15] = system: Escherichia coli; assay: Antimicrobial activity against Escherichia coli at 50 ug/disk by Kirby-Bauer disk diffusion assay; assay type: functional, organism-based
[16] = system: Burkholderia thailandensis; assay: Antimicrobial activity against Burkholderia thailandensis at 50 ug/disk by Kirby-Bauer disk diffusion assay; assay type: functional
[17] = system: Fusarium incarnatum; assay: Antimicrobial activity against Fusarium pallidoroseum at 50 ug/disk by Kirby-Bauer disk diffusion assay; assay type: functional, organism-based

Row | SMILES | IC50 [1] [µM] | IC50 [2] [µM] | IC50 [3] [µM] | IC50 [4] [µM] | IC50 [5] [µM] | IC50 [6] [µM] | IC50 [7] [µM] | IC50 [8] [µM] | Activity [1] | Activity [2] | Activity [3] | Activity [4] | Activity [5] | Activity [6] | Activity [7] | Activity [8] | Activity [9] | Activity [10] | Activity [11] | Activity [12] | other results
1 | COc1ccc(/C=C(NC=O)/C(=C/c2ccc(OC)cc2)NC=O)cc1 | > 2.5 | 0.7 | 0.65 | 0.98 | 0.86 | 0.92 | 0.81 | > 2.5 | – | – | – | – | – | – | – | – | – | – | – | – | IC50 [9]: 1.12 µM; IC50 [10]: 0.75 µM; IC50 [11]: 0.84 µM; IC50 [12]: 0.89 µM
2 | [C-]#[N+]C(=C\c1ccc(OC)cc1)/C(=C/c1ccc(OS(=O)(=O)O)cc1)[N+]#[C-] | – | – | – | – | – | – | – | – | inactive | inactive | inactive | inactive | inactive | inactive | inactive | inactive | inactive | inactive | inactive | inactive | Activity [13]: inactive; Activity [14]: inactive; Activity [15]: inactive; Activity [16]: inactive; Activity [17]: inactive
3 | [C-]#[N+]C(=C\c1ccc(OC)cc1)/C(=C/c1ccc(OC)cc1)[N+]#[C-] | – | – | – | – | – | – | – | – | inactive | inactive | inactive | inactive | inactive | inactive | inactive | inactive | inactive | inactive | inactive | inactive | –
4 | COc1ccc(/C=C(NC=O)/C(=C/c2ccc(O)cc2)NC=O)cc1 | 1.81 | > 2.5 | > 2.5 | 2.03 | 1.72 | > 2.5 | > 2.5 | 1.37 | – | – | – | – | – | – | – | – | – | – | – | – | IC50 [9]: 1.84 µM; IC50 [10]: > 2.5 µM; IC50 [11]: 2.13 µM; IC50 [12]: > 2.5 µM
5 | [C-]#[N+]C(=C\c1ccc(O)cc1)/C(=C/c1ccc(OC)cc1)[N+]#[C-] | – | – | – | – | – | – | – | – | inactive | inactive | inactive | inactive | inactive | inactive | inactive | inactive | inactive | inactive | inactive | inactive | –
6 | COc1ccc(/C=C(NC=O)/C(=C/c2ccc(OS(=O)(=O)O)cc2)NC=O)cc1 | – | – | – | – | – | – | – | – | inactive | inactive | inactive | inactive | inactive | inactive | inactive | inactive | inactive | inactive | inactive | inactive | Activity [13]: inactive; Activity [14]: inactive; Activity [15]: inactive; Activity [16]: inactive; Activity [17]: inactive
